Among the data in ChEMBL document CHEMBL1132804, “Inhibitors of src tyrosine kinase: the preparation and structure-activity relationship of 4-anilino-3-cyanoquinolines and 4-anilinoquinazolines” (Bioorg Med Chem Lett, 2000) are IC50 values, retold here.

Each structure is given as a SMILES string. Where only a bound is given, the exact number is not on record here.

For assay [1], the target named is T1, Proto-oncogene tyrosine-protein kinase Src (Homo sapiens, UniProt P12931). As to the kind of experiment: In vitro inhibition of c-src tyrosine kinase. The procedure, abridged: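 ELISA tyrosine kinase kit format. ATP was then added to start the reaction, which ran 1 h at 30 °C and was stopped with EDTA. Duplicate testing; IC50 is the average of two determinations.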

Assay [2] concerns the target T1, Proto-oncogene tyrosine-protein kinase Src. As to the kind of experiment: Inhibition of Src kinase at 500 nM ATP. The procedure, abridged: (§1)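 ATP-dependence study in the same ELISA format. Human c-Src protein (3 units/reaction) and cdc2 substrate peptide were in Tris-HCl pH 7.5 buffer with MgCl₂, EGTA and Na₃VO₄. Compound preincubation was 10 min at 30 °C. The reaction was started with ATP at four final levels (100, 500, 1000, 5000), run 1 h at 30 °C and stopped with EDTA. IC50 was determined at each ATP level.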

The target is the same in assay [3]. As to the kind of experiment: Inhibition of Src kinase at 1000 nM ATP. Summed up:
as §1

For assay [4] the target is unchanged. As to the kind of experiment: Inhibition of Src kinase at 100 nM ATP. Summed up: as §1
Assay [5] has the same target. As to the kind of experiment: Inhibition of Src kinase at 5000 nM ATP. Summed up: as §1

T1 sequence (P12931 2-536 limits assumed): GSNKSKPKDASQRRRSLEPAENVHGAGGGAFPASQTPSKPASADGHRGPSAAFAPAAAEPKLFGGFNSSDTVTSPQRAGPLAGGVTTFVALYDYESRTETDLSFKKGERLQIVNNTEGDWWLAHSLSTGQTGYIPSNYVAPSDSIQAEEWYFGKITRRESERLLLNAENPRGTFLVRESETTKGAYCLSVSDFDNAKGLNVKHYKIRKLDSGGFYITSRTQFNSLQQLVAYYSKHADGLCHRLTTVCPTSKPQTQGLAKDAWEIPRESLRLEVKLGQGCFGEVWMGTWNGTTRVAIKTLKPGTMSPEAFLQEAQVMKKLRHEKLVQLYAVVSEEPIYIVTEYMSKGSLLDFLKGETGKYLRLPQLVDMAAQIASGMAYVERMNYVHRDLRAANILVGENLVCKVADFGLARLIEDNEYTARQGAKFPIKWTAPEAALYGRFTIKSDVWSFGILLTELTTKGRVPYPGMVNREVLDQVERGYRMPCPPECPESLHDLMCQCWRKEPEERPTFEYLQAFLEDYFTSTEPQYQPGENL

The term IC50 denotes the midpoint of a concentration-inhibition curve. A higher IC50 goes with weaker potency in that assay. Compound `COc1cc2ncc(CO)c(Nc3cc(OC)c(OC)c(OC)c3)c2cc1OC` came in with an IC50 in assay [1] of over 10000 nM.
In assay [1], `COc1cc2ncnc(Nc3cc(OC)c(OC)c(OC)c3)c2cc1OC` gave an IC50 of 280 nM.
On the same count and under the same terms, in the case of `COc1cc2ncc(C#N)c(Nc3cc(OC)c(OC(C)C)c(OC)c3)c2cc1OC` it was 110 nM.
In turn, `COc1cc2nccc(Nc3cc(OC)c(OC)c(OC)c3)c2cc1OC` displayed an IC50 in assay [1] of 200 nM.
Turning to `COc1cc2c(Nc3cc(OC)c(OC)c(OC)c3)c(C#N)cnc2cc1OCCCN1CCCCC1`, half-maximal inhibition in assay [1] (IC50) was put at 5.3 nM.
For the compound `CCCCCCCCCCCCOc1c(OC)cc(Nc2c(C#N)cnc3cc(OC)c(OC)cc23)cc1OC`, the IC50 in assay [1] is 180 nM.
In turn, `COc1cc2ncnc(Nc3cc(OC)c(OC(C)(C)C)c(OC)c3)c2cc1OC` came in with an IC50 in assay [1] of 2700 nM.
In the case of `CCOc1c(OC)cc(Nc2c(C#N)cnc3cc(OC)c(OC)cc23)cc1OC`, inhibition in assay [1] was half-maximal at 63 nM (IC50).
For the compound `COc1cc2ncnc(Nc3cc(OC)c(OC(C)C)c(OC)c3)c2cc1OC`, the IC50 in assay [1] worked out at 830 nM.
On the same count and under the same terms, as for `CCCCCCCCCCCCOc1c(OC)cc(Nc2ncnc3cc(OC)c(OC)cc23)cc1OC`, the figure is 5200 nM; as for `CCOC(=O)c1cnc2cc(OC)c(OC)cc2c1Nc1cc(OC)c(OC)c(OC)c1`, over 10000 nM.
On to `COc1cc2ncc(C#N)c(Nc3cc(OC)c(OC)c(OC)c3)c2cc1OC`, for which the IC50 was determined as 35 nM in assay [1]; 108 nM in assay [2]; 190 nM in assay [3]; 34 nM in assay [4]; 650 nM in assay [5].
In assay [1], `COc1cc2ncc(C#N)c(Oc3cc(OC)c(OC)c(OC)c3)c2cc1OC` displayed an IC50 of 290 nM.
Take `CCCCOc1c(OC)cc(Nc2ncnc3cc(OC)c(OC)cc23)cc1OC`: the IC50 in assay [1] came to 490 nM.
The same measure, in the same setting: as for `COc1cc2ncc(C#N)c(Nc3cc(OC)c(OC)c(OC)c3C)c2cc1OC`, the figure is 470 nM.
Compound `COc1ccc(Nc2c(C#N)cnc3cc(OC)c(OC)cc23)cc1OC` registered a concentration for half-maximal inhibition (IC50) in assay [1] of 950 nM.
On the same count and under the same terms, as for `COc1cc2ncc(C#N)c(Nc3cc(OC)c(OC)c(OC)c3Br)c2cc1OC`, the figure is 170 nM.
Still for that read-out and setting: in the case of `CCOc1c(OC)cc(Nc2ncnc3cc(OC)c(OC)cc23)cc1OC` it was 340 nM.
In assay [1], `COc1cc2c(Nc3cc(OC)c(OC)c(OC)c3)c(C#N)cnc2cc1OCCCN1CCC(O)CC1` registered an IC50 of 5.5 nM.
As for `COc1cc(Nc2c(C#N)cnc3cc(OC)c(OC)cc23)cc(OC)c1`, it took 980 nM to reach half-maximal inhibition in assay [1] (IC50).
